We go through five compounds from ChEMBL document CHEMBL1145901, “A novel ergot alkaloid as a 5-HT(1A) inhibitor produced by Dicyma sp” (J Med Chem, 2003).

Where only a bound is given, the exact number is not on record here.

The target of experiment [1] is T1, 5-hydroxytryptamine receptor 1A (Homo sapiens) (UniProt P08908).
T1 sequence (whole entry): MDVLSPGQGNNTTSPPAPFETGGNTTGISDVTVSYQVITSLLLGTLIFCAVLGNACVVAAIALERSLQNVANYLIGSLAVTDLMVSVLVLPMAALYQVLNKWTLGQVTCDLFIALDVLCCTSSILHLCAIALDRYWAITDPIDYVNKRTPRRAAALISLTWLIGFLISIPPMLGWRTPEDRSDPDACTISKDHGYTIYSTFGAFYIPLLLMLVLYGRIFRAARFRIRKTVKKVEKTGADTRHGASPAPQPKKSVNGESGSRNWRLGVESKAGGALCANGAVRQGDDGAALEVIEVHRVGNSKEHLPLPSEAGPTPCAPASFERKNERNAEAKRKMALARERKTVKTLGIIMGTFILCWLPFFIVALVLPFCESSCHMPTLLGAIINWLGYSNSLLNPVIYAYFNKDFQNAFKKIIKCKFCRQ
Put plainly: Intrinsic activity for human 5-hydroxytryptamine 1A receptors HEK 293 cell membranes using [35S]GTP gamma-S. It is filed as functional. Conditions: HEK293. In outline: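 Membranes from 10^6 HEK293 cells were preincubated with compound for 30 min at 30 °C in 20 mM HEPES pH 7.4 with 3 mM MgCl2, 100 mM NaCl, 10 μM GDP and 0.2 mM ascorbate. [35S]GTPγS (100 pM assay concentration) was then added for 30 min at 30 °C. Nonspecific binding used unlabeled GTPγS. Samples were filtered on GF/B and counted by scintillation. Intrinsic activity is relative to 5-HT; four to seven independent experiments.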
(Binding of GTPγS marks nucleotide exchange on a G protein.)

Experiment [2] has as its target T2, 5-hydroxytryptamine receptor 1A (Homo sapiens, UniProt P08908).
T2 sequence (P08908 whole entry): T1 sequence (whole entry)
The experiment can be described thus: (§1) Binding affinity against human 5-hydroxytryptamine 1A receptors HEK 293 cell membranes using [35S]GTP gamma-S. Format: functional, HEK293.

Experiment [3] concerns the target T1, 5-hydroxytryptamine receptor 1A (Homo sapiens). The description is as §1. Conditions: HEK293. Format: functional.
The target of experiment [4] is 5-hydroxytryptamine receptor 7 (Homo sapiens, UniProt P34969). Put plainly: Binding affinity against 5-hydroxytryptamine 7 human receptors.
Chain of 5-hydroxytryptamine receptor 7 (P34969 whole entry): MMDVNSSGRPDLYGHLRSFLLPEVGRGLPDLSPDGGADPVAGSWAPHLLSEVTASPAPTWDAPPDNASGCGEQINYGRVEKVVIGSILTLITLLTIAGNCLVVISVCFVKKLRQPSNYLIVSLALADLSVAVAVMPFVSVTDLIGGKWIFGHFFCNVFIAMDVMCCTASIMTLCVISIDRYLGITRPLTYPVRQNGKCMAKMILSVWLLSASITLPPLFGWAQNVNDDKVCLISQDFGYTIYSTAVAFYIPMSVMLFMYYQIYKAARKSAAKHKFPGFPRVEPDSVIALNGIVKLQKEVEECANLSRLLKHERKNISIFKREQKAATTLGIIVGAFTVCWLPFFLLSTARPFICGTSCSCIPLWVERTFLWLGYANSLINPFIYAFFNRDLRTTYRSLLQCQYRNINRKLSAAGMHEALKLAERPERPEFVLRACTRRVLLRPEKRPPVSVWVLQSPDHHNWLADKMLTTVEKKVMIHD
In another experiment the target is D(2) dopamine receptor (Homo sapiens, UniProt P14416). The experiment can be described thus: Binding affinity against human Dopamine receptor D2 in CHO cells using [125I]iodosulpiride. It is filed as cell-based.
Chain of D(2) dopamine receptor (P14416 whole entry): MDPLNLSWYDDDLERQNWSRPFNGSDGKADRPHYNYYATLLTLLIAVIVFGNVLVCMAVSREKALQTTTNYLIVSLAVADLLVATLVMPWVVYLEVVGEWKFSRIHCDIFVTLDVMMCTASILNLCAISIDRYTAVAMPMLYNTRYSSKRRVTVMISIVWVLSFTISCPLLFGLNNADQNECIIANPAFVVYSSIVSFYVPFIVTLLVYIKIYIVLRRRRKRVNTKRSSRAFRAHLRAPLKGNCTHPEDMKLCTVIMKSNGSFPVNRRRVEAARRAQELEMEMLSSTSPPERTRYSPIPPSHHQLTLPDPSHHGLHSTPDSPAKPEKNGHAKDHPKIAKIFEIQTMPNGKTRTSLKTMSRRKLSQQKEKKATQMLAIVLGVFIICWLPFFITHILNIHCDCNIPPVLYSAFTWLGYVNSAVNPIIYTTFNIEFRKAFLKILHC
The target of experiment [5] is T3, 5-hydroxytryptamine receptor 1B (Homo sapiens, UniProt P28222). Put plainly: Binding affinity against cloned human 5-hydroxytryptamine 1B receptor in CHO cells using [3H]5-CT as radioligand. It is filed as cell-based.
T3 sequence (P28222 whole entry): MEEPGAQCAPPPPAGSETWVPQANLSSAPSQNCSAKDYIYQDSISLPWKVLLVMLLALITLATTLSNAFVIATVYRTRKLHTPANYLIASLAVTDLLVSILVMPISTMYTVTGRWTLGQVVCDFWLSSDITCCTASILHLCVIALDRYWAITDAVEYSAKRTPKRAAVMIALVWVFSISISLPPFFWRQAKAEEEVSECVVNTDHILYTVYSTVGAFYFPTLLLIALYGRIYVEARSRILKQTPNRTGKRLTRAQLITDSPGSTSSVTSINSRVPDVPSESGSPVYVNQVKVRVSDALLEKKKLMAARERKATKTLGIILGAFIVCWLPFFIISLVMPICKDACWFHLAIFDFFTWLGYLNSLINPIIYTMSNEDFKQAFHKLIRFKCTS
Experiment [6] concerns the target T4, 5-hydroxytryptamine receptor 2A (Homo sapiens, UniProt P28223). Put plainly: Binding affinity against 5-hydroxytryptamine 2A receptor human cloned receptorswithouteffect in HEK 293 cells using [3H]ketanserin as radioligand. Format: cell-based, HEK293.
Experiment [7] addresses 5-hydroxytryptamine receptor 6 (Homo sapiens, UniProt P50406). Put plainly: Binding affinity against 5-hydroxytryptamine 6 human cloned receptors in HeLa cells using [3H]LSD as radioligand. Format: cell-based.
Experiment [8] concerns the target T2, 5-hydroxytryptamine receptor 1A. The experiment can be described thus: Binding affinity against 5-hydroxytryptamine 1A human cloned receptors in HEK293 cells using [3H]8-OH-DPAT as radioligand. Format: cell-based.
For experiment [9], the target named is T5, 5-hydroxytryptamine receptor 2C (Homo sapiens, UniProt P28335).
T5 sequence (P28335 whole entry): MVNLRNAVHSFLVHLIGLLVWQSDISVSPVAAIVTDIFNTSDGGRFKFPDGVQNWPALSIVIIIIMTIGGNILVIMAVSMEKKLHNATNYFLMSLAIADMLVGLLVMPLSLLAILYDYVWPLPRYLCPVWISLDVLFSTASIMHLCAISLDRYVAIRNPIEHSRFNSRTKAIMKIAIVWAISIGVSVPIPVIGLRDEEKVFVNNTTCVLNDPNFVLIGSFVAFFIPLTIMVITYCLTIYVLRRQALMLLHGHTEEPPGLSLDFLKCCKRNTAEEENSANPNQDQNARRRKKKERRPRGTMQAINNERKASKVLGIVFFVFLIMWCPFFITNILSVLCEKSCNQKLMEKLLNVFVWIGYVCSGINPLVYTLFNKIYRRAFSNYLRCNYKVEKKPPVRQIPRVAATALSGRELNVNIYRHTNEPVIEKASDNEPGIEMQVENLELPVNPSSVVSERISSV
The experiment can be described thus: Binding affinity against 5-hydroxytryptamine 2C receptor human cloned receptorswithouteffect in HEK 293 cells using [3H]mesulergine as radioligand. Format: cell-based, HEK293. The method, boiled down:
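Filtration binding on membranes from cells stably expressing the human cloned receptor, homogenized in ice-cold 50 mM Tris (pH 7.7). Assay buffer was 50 mM Tris-HCl pH 7.4 with 0.1% ascorbic acid, 10 μM pargyline, 0.5 mM EDTA and 10 mM MgCl2. Compound in DMSO was preincubated 15 min at room temperature, then radioligand was added for 30-45 min at 37 °C. Read-out was scintillation counting. IC50 came from a four-parameter logistic fit and Ki from Cheng-Prusoff; values are the mean of at least two determinations.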

The target of experiment [10] is T4, 5-hydroxytryptamine receptor 2A. Put plainly: Binding affinity against 5-hydroxytryptamine 2A receptor human cloned receptors in HEK 293 cells using [3H]ketanserin as radioligand. Format: cell-based, HEK293.
In experiment [11] the target is T3, 5-hydroxytryptamine receptor 1B. The experiment can be described thus: Binding affinity against human 5-hydroxytryptamine 1B receptor cloned receptors in CHO cells. Format: cell-based. The method, boiled down:
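Human 5-HT1B-expressing CHO cell membranes were homogenized in ice-cold 50 mM Tris (pH 7.7) and stored at -70 °C. They were resuspended in 50 mM Tris-HCl pH 7.4 containing 0.1% ascorbate, 10 μM pargyline, 0.5 mM EDTA and 10 mM MgCl2. Compound in DMSO was preincubated with membranes for 15 min at RT. [3H]-5-CT (added from 10 nM) was then incubated 30-45 min at 37 °C. Samples were filtered and counted by scintillation. Nonspecific binding used 5-HT. IC50 came from a four-parameter fit; Ki by Cheng-Prusoff. Results are means of ≥2 determinations.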

Experiment [12] has as its target T2, 5-hydroxytryptamine receptor 1A. The experiment can be described thus: Binding affinity against 5-hydroxytryptamine 1A human cloned receptors in HEK293 cells. Format: cell-based. In outline:
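Human 5-HT1A stably expressed in HEK 293 cells. Membranes were homogenised in ice-cold 50 mM Tris (pH 7.7 at 25 °C) and stored at -70 °C. Binding was measured as displacement of [3H]-8-OH-DPAT. IC50 came from a four-parameter logistic fit of cpm and was converted to Ki by Cheng-Prusoff. Values are the mean of at least two determinations.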

For experiment [13], the target named is T5, 5-hydroxytryptamine receptor 2C. Put plainly: Binding affinity against 5-hydroxytryptamine 2C receptor human cloned receptors in HEK 293 cells using [3H]mesulergine as radioligand. Format: cell-based, HEK293.
Experiment [14] has as its target T3, 5-hydroxytryptamine receptor 1B. Put plainly: Binding affinity against human 5-hydroxytryptamine 1B receptor cloned receptors in CHO cells using [3H]5-CT as radioligand. Format: cell-based. In outline:
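Membranes from CHO cells expressing human 5-HT1B, in 50 mM Tris-HCl pH 7.4 with 0.1% ascorbate, 10 μM pargyline, 0.5 mM EDTA and 10 mM MgCl2. Compound in DMSO was preincubated 15 min at RT, then 10 nM stock [3H]-5-CT was added for 30-45 min at 37 °C. Filtration on PEI-treated GF/C, scintillation counting; 200 μM 5-HT (stock) defined nonspecific binding. Four-parameter IC50, Cheng-Prusoff Ki, mean of at least two determinations.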

Chain of 5-hydroxytryptamine receptor 6 (P50406 whole entry): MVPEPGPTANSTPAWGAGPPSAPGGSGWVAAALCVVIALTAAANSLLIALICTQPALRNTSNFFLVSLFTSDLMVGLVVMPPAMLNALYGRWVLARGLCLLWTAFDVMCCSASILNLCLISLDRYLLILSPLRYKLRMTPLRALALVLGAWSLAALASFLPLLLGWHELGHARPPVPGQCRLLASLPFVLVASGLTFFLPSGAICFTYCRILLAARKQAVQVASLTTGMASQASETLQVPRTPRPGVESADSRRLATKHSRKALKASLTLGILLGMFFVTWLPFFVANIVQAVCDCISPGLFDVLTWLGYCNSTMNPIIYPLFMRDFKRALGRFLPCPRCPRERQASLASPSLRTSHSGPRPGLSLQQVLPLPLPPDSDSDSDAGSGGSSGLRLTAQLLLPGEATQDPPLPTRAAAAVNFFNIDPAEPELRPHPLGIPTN
T4 sequence (P28223 whole entry): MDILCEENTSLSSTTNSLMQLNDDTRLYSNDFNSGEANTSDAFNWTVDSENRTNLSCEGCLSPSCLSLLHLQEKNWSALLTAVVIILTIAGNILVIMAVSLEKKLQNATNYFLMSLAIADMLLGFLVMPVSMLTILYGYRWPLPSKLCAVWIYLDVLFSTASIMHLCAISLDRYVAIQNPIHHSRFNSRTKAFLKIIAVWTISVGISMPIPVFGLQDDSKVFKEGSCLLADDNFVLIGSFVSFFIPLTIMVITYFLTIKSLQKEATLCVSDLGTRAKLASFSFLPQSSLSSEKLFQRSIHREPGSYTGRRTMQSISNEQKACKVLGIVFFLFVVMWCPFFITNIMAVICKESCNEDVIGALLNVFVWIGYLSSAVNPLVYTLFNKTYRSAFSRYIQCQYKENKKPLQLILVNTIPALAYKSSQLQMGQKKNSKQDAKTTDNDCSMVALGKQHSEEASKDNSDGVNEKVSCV

Regarding `NCCc1c[nH]c2ccc(O)cc12`, the Intrinsic activity in experiment [1] was 1.

`CN1CCN(c2cc3c(cc2Cl)CCN3C(=O)Nc2ccc(-c3ccncc3)c3ccccc23)CC1` showed an EC50 in experiment [2] of 19.1 nM. Moreover, the Intrinsic activity in experiment [1] came out at 0.33. Besides, in experiment [3], the Emax was 144 and the Stimulation worked out at 42%.

Consider `CC(C)C[C@H]1C(=O)N[C@@H](Cc2ccccc2)[C@]2(O)O[C@@](C)(NC(=O)[C@@H]3C=C4c5cccc6[nH]cc(c56)C[C@H]4N(C)C3)C(=O)N12`, for which the inhibitory constant (Ki) in experiment [4] is 6.31 nM; on D(2) dopamine receptor, 3.16 nM; in [5], 3.16 nM; in experiment [6], 15.8 nM; in experiment [7], 50.1 nM; in experiment [8] it was 0.0631 nM. In experiment [9], the affinity, expressed as Ki, was 15.8 nM. In experiment [2], this compound gave an EC50 of 2 nM. In addition, the Intrinsic activity in experiment [1] is 1.11. Moreover, the Emax in [3] was found to be 229. The Stimulation in [3] came out at 138.

On to `NCCc1c[nH]c2ccc(C(N)=O)cc12`, for which the Ki in experiment [10] is greater than 5010 nM; in experiment [7] it was 1000 nM; in experiment [11], 1.26 nM.

`NCCCC1(CCCN)CCc2cccc(O)c2C1`: the Ki in [4] is 3.16 nM; in [10], 10000 nM; in [12], 2 nM; in [13], 12600 nM; in [14] it was 316 nM; in experiment [7], 126 nM.

In general, EC50 refers to the concentration at which the effect is half-maximal. Low readings indicate a more potent agent, high ones a less potent agent. The Ki is the dissociation constant of the complex between target and ligand, obtained from inhibition or displacement. A lower Ki goes with a stronger hold on the target.
